# OX1R antag-1 = antagonists of human orexin 1 receptor (OX1R) | OX1R-expressing cells, FRET antagonist read-out | inhibition, % at 6.6 µM | 330,000 compounds, 1.8% hits; in the data active means inhibition mostly above about 38%, no sharp cut-off; inactive means mostly below about 40%
# Target sequence (O43613 whole entry, looked up): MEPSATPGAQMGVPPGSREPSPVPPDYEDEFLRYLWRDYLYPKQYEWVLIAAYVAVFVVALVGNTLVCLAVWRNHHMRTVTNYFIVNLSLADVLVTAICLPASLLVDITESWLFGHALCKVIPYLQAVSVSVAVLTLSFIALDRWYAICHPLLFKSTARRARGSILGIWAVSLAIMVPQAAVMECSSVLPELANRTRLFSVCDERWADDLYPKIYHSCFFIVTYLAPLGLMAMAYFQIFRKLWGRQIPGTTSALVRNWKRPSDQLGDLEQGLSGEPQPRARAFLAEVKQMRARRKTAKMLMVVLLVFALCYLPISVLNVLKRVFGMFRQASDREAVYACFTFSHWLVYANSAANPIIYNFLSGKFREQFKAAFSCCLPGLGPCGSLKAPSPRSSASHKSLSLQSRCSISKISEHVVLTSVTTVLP
# GalR3 antagonist = GalR3 antagonists in HEK293 cells, primary screen, cell-based, fluorescence readout; Galanin receptor type 3 (Homo sapiens), O60755; HEK293 GalR3-CNG cAMP membrane potential fluorescence; galR3 body fused to GalR1 C-terminus; inhibition, % at 3 µM; 360,000 compounds, 0.44% hits; AID 651719, 2012;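 active means inhibition above the screen-wide average plus 3 SD, cut at about 13% in these data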;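 further: forskolin and galanin both at EC90 stimulate the cells; cAMP rise reported by CNG channel membrane potential dye signal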
# GPR7 antagonist = GPR7 receptor antagonists, primary screen, cell-based, fluorescence, single concentration; Neuropeptides B/W receptor type 1 (Homo sapiens), P48145; GPR7-expressing cells, fluorescence antagonist assay; inhibition, % at 4.4 µM; 290,000 compounds, 1.1% hits; AID 1861, 2009; in the data active means inhibition above about 16%, passing the limit was not always enough;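 further: cells stimulated with the agonist NPW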
# CHO parental Ca = ATP-evoked calcium signal inhibitors, parental CHO, primary screen, counter-screen for OX1R antagonist project, cell-based, fluorescence, Fluo-8 calcium dye. parental CHO-K1, ATP-induced calcium, Fluo-8 fluorescence. inhibition, % at 5.6 µM. 330,000 compounds, 0.63% hits. AID 463079, 2010;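 active means inhibition above that plate's mean sample inhibition plus 3 SD, cut at about 26% in these data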
#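 Measured by: calcium-sensitive Fluo-8 fluorescence / Test system: CHO parental line / Controls: ATP-challenged DMSO wells low, unchallenged DMSO wells high / Measure: % inhibition / Compound: single nominal dose of 5.6 µM per compound / Replicates: single well per compound, no replicates / Reagent: ATP as calcium-mobilizing challenge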
# OX1R antag-2 = OX1R (HCRTR1) antagonists, primary screen, fluorescence, CHO/OX1R cells, Fluo-8 calcium, orexin A. AID 434989, 2010. inhibition, % at 5 µM. Fluo-8 calcium fluorescence. 330,000 compounds, 0.43% hits;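 active means inhibition above its plate's threshold, mean inhibition of all tested compounds on the plate plus 3 SD, cut at about 37% in these data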
# A number is an active result; 0 = inactive; - = not tested or not shown. Hits are enriched below; roughly 3.1% of the tested compounds scored in any of these assays.
SMILES,OX1R antag-1,GalR3 antagonist,GPR7 antagonist,CHO parental Ca,OX1R antag-2
CCCCNc1nc(N(C)c2ccccc2)nc(-n2ccnc2)n1,0,0,0,0,0
Cn1ccnc1C(O)c1ccccc1 (stereo not drawn),0,0,0,0,0
CC(Sc1nc2ccccc2c(=O)n1CC1CCCO1)C(=O)N(C)c1ccccc1 (stereo not drawn),32,0,-,0,0
CCN1C(=O)[C@H]2[C@@H](c3ccc(-c4ccc(F)cc4)cc3)N[C@@](CC(C)C)(C(=O)OC)[C@H]2C1=O,0,0,-,0,0
COCCOc1ccc(C(F)(F)F)cc1NC(=O)c1ccc(C)cc1,0,0,0,39,0
Cc1ccc([C@@H]2CC=C(C(=O)O)[C@H](c3ccc(Br)cc3)N2S(=O)(=O)c2ccccc2C)cc1,39,0,-,0,0
O=C(Nc1ncc([N+](=O)[O-])s1)c1ccccc1Br,42.8,0,0,0,0
CC(C)/C=C1\CC/C(=C\c2ccc(N(C)C)cc2)C1=O,0,0,0,53.1,65.6
CCN(CC)CCCN1C(=O)C(=O)/C(=C(/O)c2ccc(C)cc2)C1c1ccccn1 (stereo not drawn),0,0,0,0,0
Cn1c(=O)c2[nH]c(CCCCCc3nc4ccccc4[nH]3)nc2n(C)c1=O,-,0,-,-,-
Cc1nnc(NC(=O)C2CCN(S(=O)(=O)c3cc([N+](=O)[O-])ccc3Cl)CC2)o1,28,0,-,0,0
CCOc1ccc(CCNC(=O)CS(=O)Cc2nc(-c3ccccc3C)oc2C)cc1OCC (stereo not drawn),57,0,0,0,0
CCOC(=O)COc1cc([N+](=O)[O-])cc2cccnc12,42,0,0,0,0
O=C(COC(=O)[C@@H]1CCCN1C(=O)c1cccs1)Nc1ccc(F)cc1[N+](=O)[O-],64,0,0,0,0
CC(O)C(NS(=O)(=O)c1ccc(Cl)cc1)C(=O)OCC(=O)Nc1cccnc1Cl (stereo not drawn),0,0,25,0,0
CCCCC1OC(CCc2ccccc2)CC2=C1C(=O)OC(C)(C)O2 (stereo not drawn),-,0,-,-,-
CCN1C(=O)C(NC(C)=O)c2cc(Br)ccc21 (stereo not drawn),0,0,0,0,0
O=C(OCC(=O)N1CCN(S(=O)(=O)c2ccc(Cl)cc2)CC1)C1CC1,0,0,-,0,0
CC(C(=O)Nc1cccnc1)c1ccc([N+](=O)[O-])cc1 (stereo not drawn),0,0,0,0,0
CNc1ccc(S(=O)(=O)NCC(=O)OC(C)C(=O)N(C)Cc2ccccc2)cc1[N+](=O)[O-] (stereo not drawn),0,0,-,0,0
COc1cc(C2NC(=S)NC(c3ccccc3)=C2C(C)=O)cc(Cl)c1OCC(=O)O (stereo not drawn),0,0,0,0,0
CC(C)(C)OC(=O)NCCCCCNC(=O)c1ncn(Cc2ccccc2)c1C(=O)NCCCCCNC(=O)OC(C)(C)C,0,0,-,0,0
Cc1ccc(S(=O)(=O)N2CCN(C)CC2)c2nsnc12,50,0,0,0,0
N#CCCN1CCN(C2=NC(=O)/C(=C\c3cccs3)S2)CC1,42,0,0,0,0
COC(=O)c1ccc(NC(=O)Nc2ccc(F)c(Cl)c2)cc1,59,0,0,41,0
SMILES,OX1R antag-1,GalR3 antagonist,GPR7 antagonist,CHO parental Ca,OX1R antag-2
O=C(C1CC1)N(CCN(Cc1ccccc1)C(=O)C1CC1)Cc1ccccc1,0,0,43,0,0
CC(=O)c1ccc(N2CCN(S(=O)(=O)c3ccc4c(c3)CC(C)N4C(=O)C3CC3)CC2)cc1 (stereo not drawn),0,0,0,0,0
COc1cccc(OC)c1C(=O)Nc1sc2c(c1C#N)CCC2,55,0,0,0,0
CCOC(=O)c1c(C)[nH]c(C)c1C(=O)COc1ncnc2cc([N+](=O)[O-])ccc12,75,0,0,0,0
Cc1ccc(OCCOC(=O)CN2C(=O)NC3(CCCC3)C2=O)cc1,0,0,-,0,0
C#CCN(C(=O)C1CCC(=O)N(CCc2cccc(F)c2)C1)C1CCCCC1 (stereo not drawn),-,0,-,-,-
CCCn1cnc2c(=S)nc(N)[nH]c21,0,0,18.3,0,0
CC(C)c1ccc(N2C(=O)/C(=C/N(C)C)SC2=S)cc1,0,0,0,0,51.7
COc1ccc([C@@H]2CC=C(C(=O)O)[C@H](c3ccc(Cl)cc3)N2S(=O)(=O)c2ccccc2C)cc1,48,0,-,0,0
Cc1ccc(NC(=O)CSc2nnc3n2CCCCC3)cc1S(=O)(=O)N1CCOCC1,-,0,-,-,-
O=C1NC[C@@H](CCCCN2C[C@H](Cc3ccccc3)N(CC3CCCCC3)C(=O)C2=O)N(Cc2ccccc2)C1=O,-,0,-,-,-
CC(C)(C)c1ccc(NC(=O)Nc2ccc(F)cc2)cc1,0,0,24,62,64
N#Cc1cc([N+](=O)[O-])ccc1NC(=O)CSc1n[nH]c(=O)n1C1CC1,33,0,-,0,0
Cc1c(C(=O)Nc2ccc(S(=O)(=O)N(C)C3CCN(C)CC3)cc2)oc2ccccc12,0,0,-,0,0
COC(=O)c1cncn1Cc1ccccc1,-,0,-,-,-
COc1ccc(C(=S)Nc2ccc(C)cc2)cc1,0,0,0,73,0
CC(=O)Oc1ccc2c(c1)O/C(=C\c1ccncc1)C2=O,0,-,0,0,0
Cn1nc(N)c2c(-c3ccc(Cl)cc3)c(C#N)c(N)nc21,0,0,0,0,0
COc1cccc(NC(=O)CN(C)C(=O)CSCC(=O)Nc2ccc(C)cc2)c1,30,0,-,0,0
C=CC[n+]1c(/C=C/c2ccc(OC(C)=O)c(OC)c2)ccc2ccccc21,48,0,0,0,0
S=C1NC[C@H](Cc2ccccc2)N1CC1CCN(CCCC2CCCCC2)CC1,-,0,-,-,-
Cn1c(=O)c2c(nc(Br)n2Cc2ccccc2Cl)n(C)c1=O,0,0,19,0,0
O=[N+]([O-])c1ccc(Sc2n[nH]c(-c3ccccc3)n2)nc1,74,0,0,0,0
O=C1N=C(N2CCOCC2)S/C1=C\c1cccs1,0,0,0,0,0
Oc1cc(NCCc2cccnc2)cc2cccnc12,66,0,-,0,0
SMILES,OX1R antag-1,GalR3 antagonist,GPR7 antagonist,CHO parental Ca,OX1R antag-2
COC(=O)c1cccc(NC(=O)Nc2ccc(Cl)c(Cl)c2)c1,69,0,0,0,67
CC1(C)CC(=O)C=C(NC2CCCCCC2)C1,0,0,15,0,0
CN1CCN(c2ccc(-c3cc(NC=O)c4ncc(-c5ccccc5)n4c3)cc2)CC1,-,0,-,-,-
OC(c1ccc(-c2ccccc2)cc1)c1ncc(-c2cccc(F)c2)[nH]1 (stereo not drawn),-,0,-,-,-
Oc1ccc(Cl)cc1Cc1cc(Cl)ccc1O,45.8,-,35.4,0,0
N#C/C(=C(/O)COC(=O)c1ccccc1O)c1nc2ccccc2s1,53,0,0,0,0
O=C1N=c2ccccc2=C1c1[nH]c(=S)[nH]c1O,43,0,0,0,0
